In ChEMBL document CHEMBL1122744, “2-Chloroethyl (methylsulfonyl)methanesulfonate and related (methylsulfonyl)methanesulfonates. Antineoplastic activity in vivo” (J Med Chem, 1984):

Legend:
[1] = system: Mus musculus; test: Change in weight by day 5, obtained by subtracting treated groups of animals minus control groups of animals at dose 75 mg/kg in exp2.; type: functional
Method in brief: (§1)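 Mice were inoculated ip with 10^6 P388 leukemia cells on day 0 and weighed 19–22 g that day. Compound was given ip once daily on days 1–5, within about 5 min of preparing the solution or suspension, to groups of six (occasionally five). Thirty inoculated untreated mice served as controls. The value is the average weight change of treated mice minus that of controls on day 5.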

[2] = system: Mus musculus; test: Change in weight by day 5, obtained by subtracting treated groups of animals minus control groups of animals at dose 22 mg/kg in exp3.; type: functional; method in brief: as §1
[3] = system: Mus musculus; test: Change in weight by day 5, obtained by subtracting treated groups of animals minus control groups of animals at dose 33 mg/kg in exp5; type: functional; method in brief: as §1
[4] = system: Mus musculus; test: Change in weight by day 5, obtained by subtracting treated groups of animals minus control groups of animals at dose 33 mg/kg in exp6; type: functional; method in brief: as §1
[5] = system: Mus musculus; test: Change in weight by day 5, obtained by subtracting treated groups of animals minus control groups of animals at dose 33 mg/kg in exp7; type: functional; method in brief: as §1
[6] = system: Mus musculus; test: Median survival time of the treated control groups, in which there are no 30-day survivors at dose 100 mg/kg in exp8; type: functional
[7] = system: Mus musculus; test: Median survival time of the treated control groups, in which there are no 30-day survivors at dose 22 mg/kg in exp7; type: functional
[8] = system: Mus musculus; test: Mortality by day 5 expressed as number of mice died to the total treated at dose 200 mg/kg in exp8; 6/6; type: ADME, organism-based; set-up: dose 200 mg/kg; conditions: in vivo
[9] = system: Mus musculus; test: Mortality by day 5 expressed as number of mice died to the total treated at dose 33 mg/kg in exp3; 0/5; type: ADME, organism-based; set-up: dose 33 mg/kg; conditions: in vivo
[10] = system: Mus musculus; test: Mortality by day 5 expressed as number of mice died to the total treated at dose 33 mg/kg in exp4; 0/6; type: ADME, organism-based; set-up: dose 33 mg/kg; conditions: in vivo
[11] = system: Mus musculus; test: Mortality by day 5 expressed as number of mice died to the total treated at dose 33 mg/kg in exp6; 0/6; type: ADME, organism-based; set-up: dose 33 mg/kg; conditions: in vivo
[12] = system: Mus musculus; test: Mortality by day 5 expressed as number of mice died to the total treated at dose 50 mg/kg in exp1; 0/5; type: ADME, organism-based; set-up: dose 50 mg/kg; conditions: in vivo
[13] = system: Mus musculus; test: Mortality by day 5 expressed as number of mice died to the total treated at dose 50 mg/kg in exp2; 0/5; type: ADME, organism-based; set-up: dose 50 mg/kg; conditions: in vivo
[14] = system: Mus musculus; test: Mortality by day 5 expressed as number of mice died to the total treated at dose 50 mg/kg in exp4; 0/6; type: ADME, organism-based; set-up: dose 50 mg/kg; conditions: in vivo
[15] = system: Mus musculus; test: Mortality by day 5 expressed as number of mice died to the total treated at dose 50 mg/kg in exp6; 0/6; type: ADME, organism-based; set-up: dose 50 mg/kg; conditions: in vivo
[16] = system: Mus musculus; test: Mortality by day 5 expressed as number of mice died to the total treated at dose 50 mg/kg in exp7; 0/6; type: ADME, organism-based; set-up: dose 50 mg/kg; conditions: in vivo
[17] = system: Mus musculus; test: Median survival time of the treated control groups, in which there are no 30-day survivors at dose 33 mg/kg in exp2; type: functional
[18] = system: Mus musculus; test: Median survival time of the treated control groups, in which there are no 30-day survivors at dose 33 mg/kg in exp6; type: functional
[19] = system: Mus musculus; test: Median survival time of the treated control groups, in which there are no 30-day survivors at dose 33 mg/kg in exp7; type: functional
[20] = system: Mus musculus; test: Median survival time of the untreated control groups, in which there are no 30-day survivors at dose 50 mg/kg in exp4; type: functional
[21] = system: Mus musculus; test: Median survival time of the untreated control groups, in which there are no 30-day survivors at dose 50 mg/kg in exp5; type: functional
[22] = system: Mus musculus; test: Median survival time of the untreated control groups, in which there are no 30-day survivors at dose 50 mg/kg in exp8; type: functional
[23] = system: Mus musculus; test: Median survival time of the untreated control groups, in which there are no 30-day survivors at dose 33 mg/kg in exp2; type: functional
[24] = system: Mus musculus; test: Median survival time of the untreated control groups, in which there are no 30-day survivors at dose 33 mg/kg in exp3; type: functional
[25] = system: Mus musculus; test: Median survival time of the untreated control groups, in which there are no 30-day survivors at dose 33 mg/kg in exp6; type: functional
[26] = system: Mus musculus; test: Median survival time of the untreated control groups, in which there are no 30-day survivors at dose 33 mg/kg in exp7; type: functional
[27] = system: Mus musculus; test: Median survival time of the untreated control groups, in which there are no 30-day survivors at dose 50 mg/kg in exp1; type: functional
[28] = system: Mus musculus; test: Median survival time of the treated control groups, in which there are no 30-day survivors at dose 75 mg/kg in exp2; type: functional
[29] = system: Mus musculus; test: Median survival time of the untreated control groups, in which there are no 30-day survivors at dose 100 mg/kg in exp8; type: functional
[30] = system: Mus musculus; test: Median survival time of the untreated control groups, in which there are no 30-day survivors at dose 200 mg/kg in exp8; type: functional
[31] = Ratio of median survival times for non-survivors at dose 50 mg/kg in exp8; type: functional
[32] = Ratio of median survival times for non-survivors at dose 50 mg/kg in exp5; type: functional
[33] = Ratio of median survival times for non-survivors at dose 50 mg/kg in exp6; type: functional
[34] = Ratio of number of 30-day survivors to the total treated mice at dose 50 mg/kg in exp2; 2/5; type: functional
[35] = Ratio of number of 30-day survivors to the total treated mice at dose 50 mg/kg in exp4; 6/6; type: functional
[36] = Ratio of number of 60-day survivors to the total treated mice at dose 33 mg/kg in exp4; 0/6; type: functional
[37] = Ratio of number of 60-day survivors to the total treated mice at dose 50 mg/kg in exp6; […]; type: functional
[38] = Ratio of number of 60-day survivors to the total treated mice at dose 50 mg/kg in exp8; 2/6; type: functional
[39] = Ratio of median survival times for non-survivors at dose 15 mg/kg in exp3; type: functional
Method in brief: (§2)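 Mice were inoculated ip with 10^6 P388 leukemia cells on day 0. Groups of six (occasionally five) were dosed ip qd on days 1–5 with fresh suspensions; 30 mice served as untreated controls. Deaths were recorded daily up to day 60. T/C% compares the median survival of treated non-survivors (<60 days) with the control median. Medians used grouped data when there were no 30-day survivors, otherwise ungrouped data. t = toxic.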

[40] = Ratio of median survival times for non-survivors at dose 200 mg/kg in exp1; t= toxic; type: ADME, organism-based; set-up: dose 200 mg/kg; conditions: in vivo; method in brief: as §2
[41] = Ratio of median survival times for non-survivors at dose 22 mg/kg in exp5; type: functional
[42] = Ratio of median survival times for non-survivors at dose 33 mg/kg in exp7; type: functional
[43] = Ratio of number of 30-day survivors to the total treated mice at dose 50 mg/kg in exp6; 3/6; type: functional
[44] = system: Mus musculus; test: Median survival time of the untreated control groups, in which there are no 30-day survivors at dose 50 mg/kg in exp7; type: functional
[45] = Ratio of median survival times for non-survivors at dose 22 mg/kg in exp4

CS(=O)(=O)CS(=O)(=O)OCCCl
Change in weight [1]: -4.2 | Change in weight [2]: -1.3 | Change in weight [3]: -1.5 | Change in weight [4]: -2.1 | Change in weight [5]: -2.4 | Median survival time [6]: 6 | Median survival time [7]: 18 | Mortality [8]: 6 | Mortality [9]: 0 | Mortality [10]: 0 | Mortality [11]: 0 | Mortality [12]: 0 | Mortality [13]: 0 | Mortality [14]: 0 | Mortality [15]: 0 | Mortality [16]: 0 | Median survival time [17]: 23.5 | Median survival time [18]: 23.3 | Median survival time [19]: 22.3 | Median survival time [20]: 10.5 | Median survival time [21]: 12 | Median survival time [22]: 11 | Median survival time [23]: 11.2 | Median survival time [24]: 11.1 | Median survival time [25]: 13 | Median survival time [26]: 10.7 | Median survival time [27]: 11.2 | Median survival time [28]: 17.5 | Median survival time [29]: 11 | Median survival time [30]: 11 | Ratio [31]: 273 | Ratio [32]: 225 | Ratio [33]: 335 | Ratio [34]: 2 | Ratio [35]: 6 | Ratio [36]: 0 | Ratio [37]: 2 | Ratio [38]: 2 | Ratio [39]: 144 | Ratio [40]: Toxic | Ratio [41]: 161 | Ratio [42]: 179 | Ratio [43]: 3 | Median survival time [44]: 13 | Ratio [45]: 180
